The subject of one data set is NCI-H661. The data set can be described thus: Induction of apoptosis in human NCI-H661 cells assessed as fold induction of capsase-3/7 activity measured after 24 to 48 hrs in presence of carboplatin by caspase-glo 3/7 assay. Particulars: time 24-48 hrs. The format is functional.
In data set [1] the test system is NCI-H460. The data set can be described thus: Induction of apoptosis in human NCI-H460 cells assessed as fold induction of capsase-3/7 activity measured after 24 to 48 hrs in presence of carboplatin by caspase-glo 3/7 assay. In kind it is functional. The conditions noted are these: time 24-48 hrs.
In data set [2] the test system is A2780. The data set can be described thus: Synergistic antiproliferative activity against human A2780 cells assessed as combination index at ED75 measured after 72 hrs in presence of 5-FU by celltiter-glo assay. The format is functional. In short, it runs like this: (§1)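 Cells were seeded at 2–3 × 10³ per well in RPMI 1640 with 10% FBS. At 24 h, MK-2206 and the partner drug were added simultaneously at constant concentration ratios spanning each agent's IC₅₀, for 72 h. Growth was read as cellular ATP by CellTiter-Glo. CI was taken from median-effect plots of each agent alone and in combination (Chou–Talalay), at ED₅₀, ED₇₅ and ED₉₀.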

The next data set has as its system HCC70. The data set can be described thus: Synergistic antiproliferative activity against human HCC70 cells assessed as combination index at ED50 measured after 72 hrs in presence of docetaxel by celltiter-glo assay. In kind it is functional. In short, it runs like this: (§2)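 Cells grown in RPMI 1640 with 10% heat-inactivated FBS at 37°C, 5% CO₂. Seeded at 2 to 3 × 10³ per well; drugs added 24 h later. […] Viability read as cellular ATP by CellTiter-Glo. CI calculated by Chou–Talalay from median-effect plots at ED50, ED75 and ED90.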

The test system of data set [3] is SK-OV-3. In words: Synergistic antiproliferative activity against human SK-OV-3 cells assessed as combination index at ED50 measured after 72 hrs in presence of lapatinib by celltiter-glo assay. In kind it is functional.
Another data set concerns BT-474. In words: Synergistic antiproliferative activity against human BT-474 cells assessed as combination index at ED75 preincubated for 24 hrs followed by compound washout and subsequent docetaxel addition and measured after 72 hrs by celltiter-glo assay. In kind it is functional. In short, it runs like this:
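Sequential schedule. Cells were seeded at 2 to 3 × 10³ per well in RPMI 1640 with 10% FBS and dosed 24 h after plating. They were exposed to the Akt inhibitor for 24 h, washed free of it, then given docetaxel for a further 72 h. Fixed concentration ratios spanned each agent's IC₅₀. ATP was read by CellTiter-Glo, and Chou–Talalay CI was calculated at ED50, ED75 and ED90.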

Data set [4] relates to SK-OV-3. In words: Antiproliferative activity against human SK-OV-3 cells assessed as reduction in cell proliferation measured after 72 hrs by celltiter-glo assay. Particulars: SK-OV-3, 72 h. In kind it is functional, cell-based. In short, it runs like this: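 Cells in RPMI 1640 with 10% heat-inactivated FBS at 37°C and 5% CO₂ were seeded at 2 to 3 × 10³ per well. […] Growth was read as cellular ATP by CellTiter-Glo.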

Data set [5] has as its system NCI-H460. The data set can be described thus: Synergistic antiproliferative activity against human NCI-H460 cells assessed as combination index at ED25 to ED90 measured after 72 hrs in presence of gemcitabine by celltiter-glo assay. The format is functional.
A further data set concerns MDA-MB-453. In words: Synergistic antiproliferative activity against human MDA-MB-453 cells assessed as combination index at ED75 measured after 72 hrs in presence of docetaxel by celltiter-glo assay. The format is functional. The essentials:
as §2

Data set [6] has as its system NCI-N87. In words: Synergistic antiproliferative activity against human NCI-N87 cells assessed as combination index at ED90 measured after 72 hrs in presence of lapatinib by celltiter-glo assay. In kind it is functional.
For data set [7], the system named is NCI-H460. In words: Synergistic antiproliferative activity against human NCI-H460 cells assessed as combination index at ED50 measured after 72 hrs in presence of carboplatin by celltiter-glo assay. The format is functional.
The test system of a further data set is SK-BR-3. In words: Synergistic antiproliferative activity against human SK-BR-3 cells assessed as combination index at ED90 measured after 96 hrs in presence of lapatinib by celltiter-glo assay. The format is functional.
A short description of data set [8]: Toxicity in human NCI-H460 cells xenografted CD1 nude mouse assessed as body weight loss at 120 mg/kg, po administered 3 times per week for 2 weeks in presence of carboplatin measured during compound dosing relative to control. In kind it is organism-based. The conditions noted are these: in vivo, 336 h. In short, it runs like this:
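Female CD1-nude mice with s.c. NCI-H460 tumours (50% Matrigel/50% PBS), randomized at mean 0.2 cm³, n=5/group, dosing from 12 d post-implant. Body weight monitored against vehicle-only controls.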

The subject of another data set is A-431. In words: Synergistic antiproliferative activity against human A-431 cells assessed as combination index at ED90 measured after 72 hrs in presence of erlotinib by celltiter-glo assay. In kind it is functional. The essentials: as §1
The next data set deals with Calu-6. In words: Synergistic antiproliferative activity against human Calu-6 cells assessed as combination index at ED75 measured after 72 hrs in presence of erlotinib by celltiter-glo assay. In kind it is functional. In short, it runs like this: as §2
Data set [9] can be described thus: Toxicity in human NCI-H292 cells xenografted CD-1 mouse assessed as weight loss at 360 mg/kg, po administered once a week for 2 weeks starting 2 hrs post-erlotinib treatment and measured during compound dosing. Particulars: in vivo, 336 h. The format is organism-based. In short, it runs like this:
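NCI-H292 cells in 50% Matrigel/PBS injected s.c. into flank of female CD1-nude mice; dosing began after 2 wk at mean tumour 0.2 cm³, n = 5/group. […] Body weight and signs monitored; treatment ended day 16.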

The subject of another data set is MDA-MB-468. The data set can be described thus: Synergistic antiproliferative activity against human MDA-MB-468 cells assessed as combination index at ED50 measured after 96 hrs in presence of lapatinib by celltiter-glo assay. In kind it is functional.
In another data set the test system is NCI-H1299. The data set can be described thus: Synergistic antiproliferative activity against human NCI-H1299 cells assessed as fold change in erlotinib IC50 at 1 umol/L measured after 72 hrs in presence of erlotinib by celltiter-glo assay relative to erlotinib alone. Particulars: dose 1 µmol/L. In kind it is functional.
Data set [10] deals with HCC827. In words: Synergistic antiproliferative activity against human HCC827 cells assessed as combination index at ED90 measured after 72 hrs in presence of erlotinib by celltiter-glo assay. The format is functional. In short, it runs like this:
as §2

The subject of data set [11] is HCC827. The data set can be described thus: Synergistic antiproliferative activity against human HCC827 cells assessed as combination index at ED50 measured after 72 hrs in presence of erlotinib by celltiter-glo assay. In kind it is functional. In short, it runs like this: as §2
Data set [12] concerns A2780. In words: Synergistic antiproliferative activity against human A2780 cells assessed as combination index at ED90 measured after 72 hrs in presence of camptothecin by celltiter-glo assay. In kind it is functional. In short, it runs like this: as §1
Data set [13] in a line: Toxicity in human HCC70 cells xenografted CB17/icr SCID mouse assessed as mortality at 120 mg/kg, po administered 3 times per week for 3 weeks starting 2 hrs post-lapatinib treatment and measured during compound dosing. In kind it is organism-based. Particulars: in vivo, 504 h. The essentials:
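HCC70 cells in 50% Matrigel/PBS injected s.c. into flank of female C.B-17/ICR-scid mice; dosing began after 3 wk, groups randomized at mean tumour 0.2 cm³ (n = 5). Lapatinib 100 mg/kg p.o. in distilled water, 5 d/wk for 3 wk; MK-2206 in 30% Captisol p.o. 3×/wk for 3 wk, given 2 h after lapatinib. Body weight and physical signs monitored throughout.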

Data set [14] has as its system NCI-N87. In words: Synergistic antiproliferative activity against human NCI-N87 cells assessed as combination index at ED75 measured after 72 hrs in presence of lapatinib by celltiter-glo assay. The format is functional.
For data set [15], the system named is A2780. In words: Synergistic antiproliferative activity against human A2780 cells assessed as combination index at ED90 measured after 72 hrs in presence of gemcitabine by celltiter-glo assay. The format is functional. In short, it runs like this: as §1

Data on one molecule can be found in ChEMBL document CHEMBL5705892, “MK-2206, an allosteric Akt inhibitor, enhances antitumor efficacy by standard chemotherapeutic agents or molecular targeted drugs in vitro and in vivo” (Mol Cancer Ther, 2010).

Some results are limits rather than exact numbers.

Take `Cl.NC1(c2ccc(-c3nc4ccn5c(=O)[nH]nc5c4cc3-c3ccccc3)cc2)CCC1`: the “fold change (FC)” value in the data set with NCI-H661 was 2; with NCI-H460 [1], 1.4. Moreover, the CI75 in the data set with A2780 [2] came out at 0.54; in the data set on BT-474 it was 1.5; with MDA-MB-453, 0.6; in the data set on Calu-6, 0.25; in the data set with NCI-N87 [14] it was 0.55. Moreover, the CI50 is listed as 0.9 in the data set with HCC70; 0.07 in the data set on SK-OV-3 [3]; 0.35 in the data set on NCI-H460 [7]; 0.18 in the data set on MDA-MB-468; 0.39 with HCC827 [11]. Moreover, the IC50 in the data set on SK-OV-3 [4] worked out at 5.1 µM. In the data set on NCI-H460 [5], the CI is recorded as 0.33. Besides, the CI90 with NCI-N87 [6] is on record as 0.69; with SK-BR-3, 0.18; in the data set with A-431 it was 0.14; in the data set with HCC827 [10] it was 0.12; with A2780 [12], 0.29; in the data set with A2780 [15] it was 0.39. For the same molecule, the figures for the Activity in data set [8], in data set [9] and in data set [13] were 7%, “Toxic” and “Non-Toxic”, respectively. Further, the “Ratio IC50” value in the data set with NCI-H1299 is greater than 7.9.
